Source: ChEMBL document CHEMBL1240328, “Selective compounds define Hsp90 as a major inhibitor of apoptosis in small-cell lung cancer” (Nat Chem Biol, 2007)
Activity calls are given as the source filed them. The calls are words filed in the database; no cut-off is given here.

Assays:
SK-BR-3 [1] = assay: Inhibition of HSP70-mediated antiapoptotic activity in human SKBR3 cells assessed as induction of cell growth arrest after 72 hrs by propidium iodide staining-based flow cytometry
[2] = target: Heat shock protein HSP 90-beta (Homo sapiens) (UniProt P08238); assay: Inhibition of HSP90-mediated antiapoptotic activity in human SKBR3 cells assessed as induction of PARP cleavage at 200 uM after 24 hrs by Western blot analysis; assay type: cell-based; conditions: SK-BR-3
Summary of the method: (§1)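 SKBr3 breast cancer cells at 60–70% confluence treated 24 h with compound or DMSO vehicle. Lysates in 50 mM Tris pH 7.4, 150 mM NaCl, 1% NP-40, quantified by BCA. 20–100 µg resolved by SDS-PAGE, blotted to nitrocellulose and probed for cleaved caspase-3, caspase-9 and PARP, using 1:5,000 peroxidase secondary. β-actin or PI(3)K p85 served as loading control.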

[3] = target: Heat shock protein HSP 90-beta (Homo sapiens) (UniProt P08238); assay: Inhibition of HSP90-mediated antiapoptotic activity in human MCF7 cells assessed as induction of caspase-9 cleavage at 200 uM after 24 hrs by Western blot analysis; assay type: cell-based
[4] = target: Heat shock protein HSP 90-beta (Homo sapiens) (UniProt P08238); assay: Inhibition of HSP90-mediated antiapoptotic activity in human SKBR3 cells assessed as induction of caspase-3 cleavage at 200 uM after 24 hrs by Western blot analysis; assay type: cell-based; conditions: SK-BR-3; summary of the method: as §1
[5] = target: Heat shock protein HSP 90-beta (Homo sapiens) (UniProt P08238); assay: Inhibition of HSP90-mediated antiapoptotic activity in human MCF7 cells assessed as induction of caspase-3 cleavage at 200 uM after 24 hrs by Western blot analysis; assay type: cell-based
SK-BR-3 [6] = assay: Inhibition of HSP70-mediated antiapoptotic activity in human SKBR3 cells assessed as increase in caspase-3 activity after 24 hrs by Western blot analysis; assay type: cell-based
[7] = target: Heat shock protein HSP 90-beta (Homo sapiens) (UniProt P08238); assay: Inhibition of HSP90-mediated antiapoptotic activity in human SKBR3 cells assessed as induction of caspase-9 cleavage at 200 uM after 24 hrs by Western blot analysis; assay type: cell-based; conditions: SK-BR-3; summary of the method: as §1
SK-BR-3 [8] = assay: Inhibition of HSP70-mediated antiapoptotic activity in human SKBR3 cells assessed as induction of PARP cleavage after 24 hrs by Western blot analysis; assay type: cell-based
Summary of the method: (§2)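 SKBr3 cells were treated for 24 h. Lysates were probed by western blot for caspase-3 and PARP cleavage. Apaf-1 complexes were pulled down with Apaf-1 antibody (with control IgG) and immunoblotted.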

SK-BR-3 [9] = assay: Inhibition of HSP70-mediated antiapoptotic activity in human SKBR3 cells assessed as induction of caspase-3 cleavage after 24 hrs by Western blot analysis; assay type: cell-based; summary of the method: as §2
NCI-H526 [10] = assay: Inhibition of HSP70-mediated antiapoptotic activity in human NCI-H526 cells assessed as induction of caspase-3 cleavage after 24 hrs by Western blot analysis; assay type: cell-based
Summary of the method: (§3)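 NCI-H526 cells were treated for 24 h. PARP and caspase-3 cleavage were read by western blot of lysates in Tris/NaCl/NP-40 buffer. Apaf-1 complexes were immunoprecipitated with Apaf-1 antibody, using control IgG, then blotted.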

NCI-H526 [11] = assay: Inhibition of HSP70-mediated antiapoptotic activity in human NCI-H526 cells assessed as induction of PARP cleavage after 24 hrs by Western blot analysis; assay type: cell-based; summary of the method: as §3
NCI-H526 [12] = assay: Inhibition of HSP70-mediated antiapoptotic activity in human NCI-H526 cells assessed as release of Apaf-1 from chaperon complex after 24 hrs by Western blot analysis; assay type: cell-based; summary of the method: as §3
[13] = target: Heat shock protein HSP 90-beta (Homo sapiens) (UniProt P08238); assay: Inhibition of HSP90-mediated antiapoptotic activity in human MCF7 cells assessed as induction of PARP cleavage at 200 uM after 24 hrs by Western blot analysis; assay type: cell-based
[14] = target: Heat shock protein HSP 90-beta (Homo sapiens) (UniProt P08238); assay: Inhibition of HSP90-mediated antiapoptotic activity in human NCI-H526 cells assessed as induction of Akt degradation at 50 uM after 24 hrs by Western blot analysis; assay type: cell-based
[15] = target: Heat shock protein HSP 90-beta (Homo sapiens) (UniProt P08238); assay: Inhibition of HSP90-mediated antiapoptotic activity in human MCF7 cells assessed as induction of caspase-3 cleavage at 50 uM after 24 hrs by Western blot analysis; assay type: cell-based
[16] = target: Heat shock protein HSP 90-beta (Homo sapiens) (UniProt P08238); assay: Inhibition of HSP90-mediated antiapoptotic activity in human MCF7 cells assessed as induction of cell growth arrest at 50 uM after 24 hrs by propidium iodide staining-based flow cytometry
[17] = target: Heat shock protein HSP 90-beta (Homo sapiens) (UniProt P08238); assay: Inhibition of HSP90-mediated antiapoptotic activity in human SKBR3 cells assessed as induction of cell growth arrest at 50 uM after 24 hrs by propidium iodide staining-based flow cytometry; conditions: SK-BR-3
SK-BR-3 [18] = assay: Inhibition of HSP70-mediated antiapoptotic activity in human SKBR3 cells assessed as release of Apaf-1 from chaperon complex after 24 hrs by Western blot analysis; assay type: cell-based; summary of the method: as §2
[19] = target: Heat shock protein HSP 90-beta (Homo sapiens) (UniProt P08238); assay: Inhibition of HSP90-mediated antiapoptotic activity in human SKBR3 cells assessed as induction of caspase-3 cleavage at 400 uM after 24 hrs by Western blot analysis; assay type: cell-based; conditions: SK-BR-3
Summary of the method: (§4)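 SKBr3 cells at 60–70% confluence were exposed to drug or DMSO vehicle. Lysis was in 50 mM Tris pH 7.4, 150 mM NaCl, 1% NP-40, with protein measured by BCA. Lysates of 20–100 µg were run on SDS-PAGE, blotted to nitrocellulose, probed with primary antibodies and detected with a peroxidase-conjugated secondary (1:5,000). Loading was checked with β-actin or PI(3)K p85.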

[20] = target: Heat shock protein HSP 90-beta (Homo sapiens) (UniProt P08238); assay: Inhibition of HSP90-mediated antiapoptotic activity in human NCI-H526 cells assessed as reduction in BAD phosphorylation at 50 uM after 24 hrs by Western blot analysis; assay type: cell-based
[21] = target: Heat shock protein HSP 90-beta (Homo sapiens) (UniProt P08238); assay: Inhibition of HSP90-mediated antiapoptotic activity in human SKBR3 cells assessed as induction of PARP cleavage at 50 uM after 24 hrs by Western blot analysis; assay type: cell-based; conditions: SK-BR-3; summary of the method: as §4
[22] = target: Heat shock protein HSP 90-beta (Homo sapiens) (UniProt P08238); assay: Inhibition of HSP90-mediated antiapoptotic activity in human MCF7 cells assessed as induction of PARP cleavage at 50 uM after 24 hrs by Western blot analysis; assay type: cell-based
[23] = target: Heat shock protein HSP 90-beta (Homo sapiens) (UniProt P08238); assay: Inhibition of HSP90-mediated antiapoptotic activity in human MCF7 cells assessed as induction of caspase-9 cleavage at 50 uM after 24 hrs by Western blot analysis; assay type: cell-based

Chain of Heat shock protein HSP 90-beta (Homo sapiens) (P08238 whole entry): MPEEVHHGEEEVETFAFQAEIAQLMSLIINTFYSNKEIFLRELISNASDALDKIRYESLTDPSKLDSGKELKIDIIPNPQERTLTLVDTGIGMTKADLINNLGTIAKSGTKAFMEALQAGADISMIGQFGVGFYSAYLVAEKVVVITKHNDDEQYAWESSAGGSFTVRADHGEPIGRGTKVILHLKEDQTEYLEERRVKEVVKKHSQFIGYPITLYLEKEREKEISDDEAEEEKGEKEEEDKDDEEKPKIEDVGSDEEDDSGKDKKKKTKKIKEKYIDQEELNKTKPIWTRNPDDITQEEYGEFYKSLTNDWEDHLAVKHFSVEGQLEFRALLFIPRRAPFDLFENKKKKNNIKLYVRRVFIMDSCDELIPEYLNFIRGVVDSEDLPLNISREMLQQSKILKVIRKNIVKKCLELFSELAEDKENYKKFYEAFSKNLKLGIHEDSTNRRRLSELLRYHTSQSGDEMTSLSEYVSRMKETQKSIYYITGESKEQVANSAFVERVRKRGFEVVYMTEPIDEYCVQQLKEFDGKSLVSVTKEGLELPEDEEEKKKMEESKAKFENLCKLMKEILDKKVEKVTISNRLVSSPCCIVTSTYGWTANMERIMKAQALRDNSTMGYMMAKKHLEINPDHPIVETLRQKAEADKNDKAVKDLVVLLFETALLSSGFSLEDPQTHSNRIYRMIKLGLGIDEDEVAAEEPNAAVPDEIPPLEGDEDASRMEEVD

O=c1c(O)c(-c2ccc(O)c(O)c2)oc2cc(O)cc(O)c12
inhibition (SK-BR-3 [1]): Active | Activity [2]: inactive | Activity [3]: inactive | Activity [4]: inactive | Activity [5]: inactive | inhibition (SK-BR-3 [6]): Active | Activity [7]: inactive | inhibition (SK-BR-3 [8]): Active | inhibition (SK-BR-3 [9]): Active | inhibition (NCI-H526 [10]): inactive | inhibition (NCI-H526 [11]): inactive | inhibition (NCI-H526 [12]): inactive | Activity [13]: inactive

CCCCCCN(C(=O)CCCCCN1C(=O)NC(c2ccc(-c3ccccc3)cc2)C(C(=O)OCc2ccccc2)=C1C)C(C(=O)NCCCC)c1ccc(OCC(=O)OC)c(C(=O)OC)c1 (stereo not given)
inhibition (SK-BR-3 [1]): Active | Activity [14]: Active | Activity [15]: Active | inhibition (SK-BR-3 [6]): Active | Activity [16]: Active | Activity [17]: Active | inhibition (SK-BR-3 [18]): inactive | Activity [19]: Active | inhibition [20]: Active | inhibition (SK-BR-3 [8]): Active | inhibition (SK-BR-3 [9]): Active | inhibition (NCI-H526 [10]): inactive | inhibition (NCI-H526 [11]): inactive | Activity [21]: Active | Activity [22]: Active | inhibition (NCI-H526 [12]): inactive | Activity [23]: Active
